Screens (PubChem BioAssay)
Rows were chosen to be rich in hits. Some 3.1% of all compounds tested hit in one or more screens of this group.
MEKK3 PB1 HTS = MEKK3-MEK5 PB1 interaction, increase or decrease | bead-based flow cytometry, Alexa488-MEK5 binding to MEKK3; actives lie on both sides; 0 = blocked by unlabeled MEK5, 100 = vehicle | binding response (% of control), % at 10 µM | hit rate 1.4% among 290,000 | AID 1529;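 active means binding response more than 3 SD above or below the average of its plate-row segment, actives on both sides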;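 further: Alexa488 bead fluorescence after subtracting the streptavidin-only scavenger bead signal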
UBC13 inh = inhibitors of human UBC13 polyubiquitin chain formation | P61088 | TR-FRET | inhibition, % at 20 µM | hit rate 0.47% among 330,000 | AID 485273; in the data active means inhibition above about 45%, passing the limit was not always enough
PREPL inh = inhibits the human prolyl oligopeptidase-like enzyme. hit rate 0.68% among 320,000. AID 2751. inhibition, % at 5.96 µM. recombinant PREPL, fluorescence polarization activity-based probe
MEKK2 WT-MEK5 = raises or lowers MEK5 binding to wildtype human MEKK2 PB1 domain; Q9Y2U5; bead flow cytometry, Alexa488-MEK5 binding to MEKK2 WT; actives lie on both sides; binding response (% of control), % at 10 µM; hit rate 1.1% among 290,000; AID 1531; in the data active means binding response below about 67% or above about 130%
MEKK2mut PB1 HTS = signal of MEK5 binding to mutant human MEKK2 PB1 domain; AID 1530; hit rate 0.35% among 290,000; percent response, % at 10 µM; bead flow cytometry, Alexa488-MEK5 binding to MEKK2 mutant; in the data active means percent response above about 24%, passing the limit was not always enough
Apaf-1 inh = inhibitors of human Apaf-1 apoptosome; AID 489030; O14727; inhibition, % at 20 µM; hit rate 0.71% among 330,000; reconstituted apoptosome caspase-3 activity, DEVD-Rh110 fluorescence; active means inhibition of at least 40% at 20 µM
Target sequence (O14727 whole entry, looked up): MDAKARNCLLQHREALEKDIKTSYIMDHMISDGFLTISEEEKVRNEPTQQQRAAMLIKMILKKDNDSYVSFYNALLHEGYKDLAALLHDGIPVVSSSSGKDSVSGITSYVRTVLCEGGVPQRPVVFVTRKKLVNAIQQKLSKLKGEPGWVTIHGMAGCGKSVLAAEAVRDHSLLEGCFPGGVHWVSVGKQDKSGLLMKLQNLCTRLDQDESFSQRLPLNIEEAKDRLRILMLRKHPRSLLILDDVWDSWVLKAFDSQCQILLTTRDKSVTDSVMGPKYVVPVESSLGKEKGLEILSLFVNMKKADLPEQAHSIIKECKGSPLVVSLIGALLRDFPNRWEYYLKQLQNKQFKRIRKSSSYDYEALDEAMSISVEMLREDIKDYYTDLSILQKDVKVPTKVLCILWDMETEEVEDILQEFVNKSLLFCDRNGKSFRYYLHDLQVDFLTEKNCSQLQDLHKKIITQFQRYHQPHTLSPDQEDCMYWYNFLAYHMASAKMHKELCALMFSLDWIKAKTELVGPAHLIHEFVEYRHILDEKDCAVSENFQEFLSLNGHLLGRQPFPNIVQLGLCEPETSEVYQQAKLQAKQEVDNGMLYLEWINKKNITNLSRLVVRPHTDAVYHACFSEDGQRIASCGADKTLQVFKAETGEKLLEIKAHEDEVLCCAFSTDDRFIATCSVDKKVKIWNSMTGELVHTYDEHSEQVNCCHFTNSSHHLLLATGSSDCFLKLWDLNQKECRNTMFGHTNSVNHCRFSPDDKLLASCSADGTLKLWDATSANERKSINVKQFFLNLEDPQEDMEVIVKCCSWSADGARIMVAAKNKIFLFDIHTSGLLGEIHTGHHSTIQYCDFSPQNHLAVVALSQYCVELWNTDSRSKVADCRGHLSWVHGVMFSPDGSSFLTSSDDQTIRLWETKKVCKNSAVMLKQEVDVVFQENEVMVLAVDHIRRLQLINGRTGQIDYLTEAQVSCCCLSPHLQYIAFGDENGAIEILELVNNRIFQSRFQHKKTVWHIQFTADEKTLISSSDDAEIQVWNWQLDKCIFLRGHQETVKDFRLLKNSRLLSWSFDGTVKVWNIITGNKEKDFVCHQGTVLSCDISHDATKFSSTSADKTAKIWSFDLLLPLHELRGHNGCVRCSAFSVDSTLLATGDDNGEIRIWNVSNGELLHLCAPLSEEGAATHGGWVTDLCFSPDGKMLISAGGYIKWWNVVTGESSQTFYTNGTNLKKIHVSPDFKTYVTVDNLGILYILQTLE
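Material: biochemical Apaf-1 apoptosome reconstitution. Medium: Hepes buffer, pH 7.5. Also added: cytochrome c activation, bis-DEVD rhodamine 110 substrate. Timing: 30 min compound preincubation, 50 min activation, room temperature. Measured by: rhodamine 110 fluorescence at Ex 480/Em 540 nm.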
MEKK2wt confirm = raises or lowers MEK5 binding to wildtype human MEKK2, retest; bead flow cytometry, Alexa488-MEK5 binding to MEKK2 WT; actives lie on both sides; binding response (% of control), % at 10 µM; shares compounds with MEKK3 PB1 HTS; hit rate 2.4% among 5,900; in the data active means binding response below about 16% or above about 210%; inactive means in between
MEKK2mut confirm = signal of MEK5 binding to mutant human MEKK2, retest. shares compounds with MEKK3 PB1 HTS. bead flow cytometry, Alexa488-MEK5 binding to MEKK2 mutant. percent response, % at 10 µM. hit rate 2% among 5,900. AID 1893; in the data active means percent response mostly above about 71%, no sharp cut-off; inactive means mostly below about 38%;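 further: higher means compound restores mutant binding toward wildtype level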
MEKK3-MEK5 inh = confirmation of inhibitors of MEK5 binding to human MEKK3. shares compounds with MEKK3 PB1 HTS. bead flow cytometry, Alexa488-MEK5 binding to MEKK3; active compounds read low. AID 1894. hit rate 1.8% among 5,900. binding response (% of control), % at 10 µM;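 active means binding response below 72% of control, or above a set upper limit, though filed actives all read lower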;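 further: lower values mean stronger disruption of MEK5 binding to MEKK3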
PREPL inh cf = human PREPL inhibition, confirmation; shares compounds with PREPL inh; recombinant PREPL, fluorescence polarization activity probe; inhibition, % at 5.96 µM; hit rate 67% among 2,000; AID 2803
Each line names hits and unclear results; the compound was inactive in the other large screens (follow-up assays come after a bar, where shown); [ ] = another dose, or the depositor's remark. Unless noted, no stated cut-off is given here; in the data, active means inhibition above about 43%; inactive means the rest.

COCC(C)n1c(SCC(=O)NC(=O)NC2CCCC2)nc2ccccc2c1=O (centres undefined)	none (no result: MEKK3 PB1 HTS, MEKK2 WT-MEK5, MEKK2mut PB1 HTS)
CCOc1ccc(-c2cnc(NCc3cccc4ccccc34)n2CCOC)cc1	PREPL inh 47, MEKK2 WT-MEK5 192 | MEKK2wt confirm inactive | MEKK2mut confirm inactive | MEKK3-MEK5 inh inactive | PREPL inh cf inactive
Cc1ccc(S(=O)(=O)c2cc(OC(=O)c3ccco3)ccc2OC(=O)c2ccco2)cc1	MEKK3 PB1 HTS 128, PREPL inh 86 | MEKK2wt confirm inactive | MEKK2mut confirm inactive | MEKK3-MEK5 inh inactive | PREPL inh cf 77
O=C(CNC(=O)c1ccc2ccccc2c1)NCc1ccc(F)cc1	none
O=C(Cc1ccc(F)cc1)OCC(=O)N1CCN(S(=O)(=O)c2ccc(Cl)cc2)CC1	none (no result: MEKK3 PB1 HTS, MEKK2 WT-MEK5, MEKK2mut PB1 HTS)
COc1ccc(CN2CC[C@@H](N3CCOCC3)[C@H](O)C2)cc1F	none
Clc1ccc(Nc2nc(-c3ccncc3)cs2)cc1	none
COc1ccc(/C=N/Nc2cc(C)nc3c(C)cccc23)cc1	PREPL inh 47.6, MEKK2 WT-MEK5 279.0, MEKK2mut PB1 HTS 71.0 | MEKK2wt confirm inactive | MEKK2mut confirm inactive | MEKK3-MEK5 inh inactive | PREPL inh cf 47.1
COc1ccc(NC(=O)N2CCN(c3ccc([N+](=O)[O-])cc3)CC2)cc1OC	MEKK3 PB1 HTS 45[inhibitor], PREPL inh 46 | MEKK2wt confirm inactive | MEKK2mut confirm inactive | MEKK3-MEK5 inh inactive | PREPL inh cf 56
Cc1nn(S(=O)(=O)c2ccc(Br)cc2)c(C)c1S(=O)(=O)N1CCOCC1	none
Nc1ccc2nc(CCCCCCCCc3nc4ccc(N)cc4[nH]3)[nH]c2c1	PREPL inh 70, MEKK2 WT-MEK5 140 | MEKK2wt confirm inactive | MEKK2mut confirm inactive | MEKK3-MEK5 inh inactive | PREPL inh cf inactive
COc1ccc(CCN2C(=O)CC(NNC(=O)c3ccc(F)cc3)C2=O)cc1OC (centres undefined)	none
COc1ccc(-c2c(-c3ccccc3)c(C(=O)C(=O)NCCCN(C)C)n3ccc4cc(OC)c(OC)cc4c23)cc1OC	PREPL inh 46, MEKK2 WT-MEK5 140 | MEKK2wt confirm inactive | MEKK2mut confirm inactive | MEKK3-MEK5 inh inactive | PREPL inh cf 52
N#Cc1nc(COc2ccc(-c3ccccc3)cc2)oc1NCCCN1CCOCC1	PREPL inh 45, MEKK2 WT-MEK5 140 | MEKK2wt confirm inactive | MEKK2mut confirm inactive | MEKK3-MEK5 inh inactive | PREPL inh cf inactive
CCN(CC)S(=O)(=O)c1ccc(OC)c(NC(=O)CSCc2c(C)noc2C)c1	none (no result: MEKK3 PB1 HTS, MEKK2 WT-MEK5, MEKK2mut PB1 HTS)
C#CCOCCOCCOCCNc1nc(N2CCN(C(=O)[C@H](CCC(=O)O)n3cc(C(N)Cc4ccc(O)cc4)nn3)CC2)nc(N2CCN(C(=O)[C@H](Cc3cc4ccccc4[nH]3)n3cc(C(N)CC(C)C)nn3)CC2)n1 (some centres undefined)	PREPL inh 46.0, MEKK2 WT-MEK5 145.0 | MEKK2wt confirm inactive | MEKK2mut confirm inactive | MEKK3-MEK5 inh inactive | PREPL inh cf inactive
COc1ccc(C(=O)Nc2ccc(C)cc2C(=O)c2ccccc2)cc1	none
Cc1cc(OCC(=O)N2CCC(C(=O)O)CC2)c2c(C)c(C)c(=O)oc2c1	none
COC(=O)CCC(=O)OC1(C)C(=O)C2=CN(CC(C)C)C(c3ccc(OC)cc3)=CC2=C(Br)C1=O (centres undefined)	PREPL inh 73.7, MEKK2 WT-MEK5 -7.0[inhibitor], Apaf-1 inh 52.0 | MEKK2wt confirm inactive | MEKK2mut confirm inactive | MEKK3-MEK5 inh 71.0 | PREPL inh cf 48.2
COc1ccc(S(=O)(=O)N2CCC(n3cnc4ccccc43)CC2)cc1	none
